Source: paper PMC11638133 (Journal of Veterinary Internal Medicine, 2024)
Values belong to the compound of their own block, whether it stands above or below them.

Experiments:
[1] = Plasma pharmacokinetics of active drug metabolites after oral CARDALIS®; format: in vivo, beagle dogs; conditions: linear mixed model, AUC over the first 24 hours, natural logarithmic scale
Outline: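 Healthy purpose-bred beagles, 6 per group, were fed a low-sodium diet for 5 days, then given an oral ACE-inhibitor/mineralocorticoid-antagonist combination for 14 days at 0.25+2 mg/kg q24h, 0.25+2 mg/kg q12h or 0.5+4 mg/kg q12h. Serial Day-13 plasma was stored at −80°C, and three active metabolites were measured by LC-MS/MS. […] Dose–AUC used a linear mixed model (dog random effect, ln scale).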

[2] = system: renin‐angiotensin‐aldosterone system (RAAS); conditions: 2 mg/kg PO q24h vs 4 mg/kg PO q24h, monotherapy; cited from earlier work
[3] = system: renin‐angiotensin‐aldosterone system (RAAS); conditions: cited from earlier work
[4] = highest dose 4 times higher than lowest dose of benazepril

SMILES: CS[C@@H]1CC2=CC(=O)CC[C@]2(C)[C@H]2CC[C@@]3(C)[C@@H](CC[C@@]34CCC(=O)O4)[C@H]12 [TMS, 7‐alpha‐thiomethylspironolactone]
increase in AUC for a 1 mg increase in dose [1]: 1.50 units

increase in AUC for a 1 mg increase in dose [1]: 1.99 ng·h/mL
SMILES: O=C(O)CN1C(=O)[C@@H](N[C@@H](CCc2ccccc2)C(=O)O)CCc2ccccc21 [Benazeprilat, benazeprilat]

SMILES: CC(=O)S[C@@H]1CC2=CC(=O)CC[C@]2(C)[C@H]2CC[C@@]3(C)[C@@H](CC[C@@]34CCC(=O)O4)[C@H]12 [spironolactone]
Dose-dependent differences in RAAS metabolites (including aldosterone) [2]: no dose‐dependent differences in RAAS metabolites (including aldosterone)

SMILES: CCOC(=O)[C@H](CCc1ccccc1)N[C@H]1CCc2ccccc2N(CC(=O)O)C1=O [benazepril]
difference in mean ACE‐S between the highest and lowest doses [3, 4]: −59%
difference in mean Ang1‐7 between the highest and lowest doses [3, 4]: +47%
difference in mean AngII between the highest and lowest doses [3, 4]: −38%
lower values of AngII ([3]; highest dose studied (0.5 mg/kg) compared to the lowest dose studied (0.125 mg/kg)): 38%

increase in AUC for a 1 mg increase in dose [1]: 1.54 units
SMILES: C[C@]12CCC(=O)C=C1C=C[C@@H]1[C@@H]2CC[C@@]2(C)[C@H]1CC[C@@]21CCC(=O)O1 [Canrenone, canrenone]
